IC50 data for nine compounds are collected here from ChEMBL document CHEMBL1153726, “Synthesis and anticancer activity of sclerophytin-inspired hydroisobenzofurans” (Bioorg Med Chem Lett, 2009).

This test is described as follows: Antitumor activity against human KB3 cells after 96 hrs by MTT assay. Type of test: functional, cell-based. As to conditions: KB3, 96 h. Put shortly:
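Human KB-3 carcinoma cells exposed to increasing compound concentrations; viability read by MTT colorimetric assay after 96 h. Values are means of triplicate assays, expressed relative to untreated controls.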

As to `C=C(C)[C@H]1CC=C(C)C2=CO[C@@H](c3cccc4ccccc34)[C@@H]21`, the IC50 was over 100 µM.

Compound `C=C(C)[C@H]1CC=C(C)C2=CO[C@@H](c3ccco3)[C@@H]21` gave an IC50 of 2 µM.

For `C=C(C)[C@H]1CC=C(C)[C@@]2(O)[C@@H]1[C@H](c1ccccc1Br)O[C@@H]2C(=O)OC`, half-maximal inhibition (IC50) required 5 µM.

For the compound `C=C(C)[C@H]1CC=C(C)[C@@]2(O)[C@@H]1[C@H](c1cccc(Br)c1)O[C@@H]2C(=O)OCC`, the IC50 came to 3 µM.

Take `C=C(C)[C@H]1CC(=O)C(C)=C2[C@@H](C(=O)OCC)O[C@@H](c3cccc(Cl)c3Cl)[C@@H]21`: the IC50 turned out to be 5 µM.

`C=C(C)[C@H]1CC=C(C)[C@@]2(O)[C@@H]1[C@H](c1ccccn1)O[C@@H]2C(=O)OC` returned an IC50 of 100 µM.

In turn, `C=C(C)[C@H]1CC=C(C)[C@@]2(O)[C@@H]1[C@H](c1ccccc1Br)O[C@@H]2C(=O)OCC` registered an IC50 of 20 µM.

The compound `C=C(C)[C@H]1CC=C(C)[C@@]2(O)[C@@H]1[C@H](c1cccc(Cl)c1Cl)O[C@@H]2C(=O)OCC` showed an IC50 of 5 µM.

For the compound `C=C(C)[C@H]1CC(=O)C(C)=C2[C@@H](C(=O)OCC)O[C@@H](c3ccccc3Br)[C@@H]21`, the IC50 is 70 µM.
